Where a name gives a salt, the structure may show the parent alone.
Experiments:
[1] = target: T1, Amine oxidase [flavin-containing] B (Rattus norvegicus, UniProt P19643); assay: Inhibition of MAOB in rat brain mitochondria
T1 sequence (P19643 whole entry): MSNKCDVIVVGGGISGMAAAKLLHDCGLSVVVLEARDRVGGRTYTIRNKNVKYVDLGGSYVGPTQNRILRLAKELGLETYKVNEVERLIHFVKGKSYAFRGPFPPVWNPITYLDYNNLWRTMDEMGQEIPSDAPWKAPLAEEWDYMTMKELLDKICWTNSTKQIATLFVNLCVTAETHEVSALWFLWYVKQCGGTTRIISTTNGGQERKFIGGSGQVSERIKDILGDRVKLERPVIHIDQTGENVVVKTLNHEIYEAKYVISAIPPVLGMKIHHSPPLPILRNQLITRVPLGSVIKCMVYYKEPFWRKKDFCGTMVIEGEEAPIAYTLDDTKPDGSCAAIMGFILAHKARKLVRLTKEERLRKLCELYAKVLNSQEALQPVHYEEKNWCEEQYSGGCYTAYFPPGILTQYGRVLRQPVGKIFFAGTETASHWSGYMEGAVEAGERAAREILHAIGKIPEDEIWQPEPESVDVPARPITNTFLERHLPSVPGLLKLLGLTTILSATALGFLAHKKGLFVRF
Method in brief: (§1)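 Substrate is 5-HT for MAO-A and DMAPEA for MAO-B. Substrates and their metabolites are measured by HPLC with electrochemical detection. Percent inhibition is taken against enzyme treated the same way without inhibitor and plotted against −log inhibitor concentration to give IC50. Runs are at least two independent experiments, each in triplicate. Ki is from IC50 by Cheng–Prusoff, using the substrate's Km.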

[2] = target: T2, Amine oxidase [flavin-containing] A (Rattus norvegicus, UniProt P21396); assay: Inhibition of MAOA in rat brain mitochondria; method in brief: as §1
T2 sequence (P21396 whole entry): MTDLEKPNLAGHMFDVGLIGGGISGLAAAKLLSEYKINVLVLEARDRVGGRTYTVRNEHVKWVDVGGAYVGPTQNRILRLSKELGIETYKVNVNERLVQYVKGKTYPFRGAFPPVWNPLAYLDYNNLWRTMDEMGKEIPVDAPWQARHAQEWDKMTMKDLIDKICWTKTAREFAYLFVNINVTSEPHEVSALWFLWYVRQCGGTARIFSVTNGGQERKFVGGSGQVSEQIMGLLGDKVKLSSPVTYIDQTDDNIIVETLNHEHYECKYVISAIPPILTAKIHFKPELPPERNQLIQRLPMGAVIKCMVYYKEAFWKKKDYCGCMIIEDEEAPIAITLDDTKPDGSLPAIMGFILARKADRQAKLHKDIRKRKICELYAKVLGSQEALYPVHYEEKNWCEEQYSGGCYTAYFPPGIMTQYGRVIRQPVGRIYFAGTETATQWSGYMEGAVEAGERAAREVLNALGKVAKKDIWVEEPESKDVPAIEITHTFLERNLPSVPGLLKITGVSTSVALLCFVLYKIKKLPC

Row | SMILES | Ki [1] | Ki [2]
1 | COc1ccc2cc(CC(C)N)ccc2c1 (stereo unspecified) | 16.3 µM | 0.18 µM
2 | CSc1ccc2cc(CC(C)N)ccc2c1 (stereo unspecified) |  | 0.5 µM
3 | CC(N)Cc1ccc(OCc2ccccc2)cc1 (stereo unspecified) | 0.71 µM | 3.42 µM
4 | COc1ccc(CNC(C)Cc2ccc(SC)cc2)cc1 (stereo unspecified) |  | > 100 µM
5 | CC(N)Cc1cccc2ccccc12 (stereo unspecified) | > 100 µM | 5.63 µM
6 | CCCCOc1ccc2cc(CC(C)N)ccc2c1 (stereo unspecified) |  | 1.53 µM
7 | CSc1ccc(CC(C)NCc2ccc(OCc3ccccc3)cc2)cc1 (stereo unspecified) |  | > 100 µM
8 | CCCCOc1ccc(CNC(C)Cc2ccc(SC)cc2)cc1 (stereo unspecified) |  | 90 µM
9 | CCCOc1ccc(CC(C)N)cc1 (stereo unspecified) | > 100 µM | 0.13 µM
10 | CCOc1ccc2cc(CC(C)N)ccc2c1 (stereo unspecified) | 13.6 µM | 0.45 µM
11 | CC(N)Cc1ccccc1 (stereo unspecified) [AMPHETAMINE SULFATE] |  | 12.2 µM
12 | CCOc1ccc(CC(C)N)cc1 (stereo unspecified) | > 100 µM | 0.22 µM
13 | CSc1ccc(CC(C)N)cc1 (stereo unspecified) [4-METHYLTHIOAMPHETAMINE] |  | 0.25 µM
14 | CCCCOc1ccc2cc(CC(C)NCc3ccccc3)ccc2c1 (stereo unspecified) | 22.2 µM | 14.5 µM
15 | CC(N)Cc1ccc2ccccc2c1 (stereo unspecified) | > 100 µM | 0.42 µM
16 | CSc1ccc(CC(C)NCc2ccccc2)cc1 (stereo unspecified) | > 100 µM | > 100 µM
17 | CCCCOc1ccc(CC(C)N)cc1 (stereo unspecified) | > 100 µM | 0.32 µM
18 | CSc1ccc(CC(C)NCc2ccc(O)cc2)cc1 (stereo unspecified) | > 100 µM | > 100 µM
19 | COc1ccc2cc(CC(C)NCc3ccccc3)ccc2c1 (stereo unspecified) | 24.7 µM | 6.93 µM
20 | COc1ccc(CC(C)N)cc1 (stereo unspecified) [PARA-METHOXYAMPHETAMINE] |  | 0.25 µM
21 | CCCOc1ccc2cc(CC(C)N)ccc2c1 (stereo unspecified) | 13.5 µM | 0.68 µM
22 | CC(N)Cc1ccc2cc(OCc3ccccc3)ccc2c1 (stereo unspecified) | 2.56 µM | 3.78 µM

— ChEMBL document CHEMBL1152788, “Naphthylisopropylamine and N-benzylamphetamine derivatives as monoamine oxidase inhibitors” (Bioorg Med Chem, 2009)
